Results from ChEMBL document CHEMBL3044956, “Nematicidal and antifungal activities of annonaceous acetogenins from Annona squamosa against various plant pathogens” (J Agric Food Chem, 2011).
Values after ≈ are worked out from the molar mass of the structure shown.

Key:
[1] = system: Bursaphelenchus xylophilus; assay: Nematicidal activity against second juvenile stage (J2) of Bursaphelenchus xylophilus assessed as mortality after 2 days by microtiter plate assay method (Beneficial crop Pine); format: functional; details: 48 h
How it was run: (§1)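 Pine wood nematodes reared on B. cinerea mycelia on PDA for 7 days at 28 °C. J2s collected in 0.01% Triton X-100 water and tested in microtiter plates. Compounds in DMSO or MeOH, solvent ≤1%; solvent-only controls. Concentrations 0.004–1 μg/mL. Mortality Abbott-corrected; LC50 by probit. Two runs, three replicates each.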

[2] = system: Bursaphelenchus xylophilus; assay: Nematicidal activity against second juvenile stage (J2) of Bursaphelenchus xylophilus assessed as mortality at >0.33 ug/ml after 2 days by microtiter plate assay method (Beneficial crop Pine); format: functional; how it was run: as §1
Meloidogyne incognita [3] = assay: Nematicidal activity against second juvenile stage (J2) of Meloidogyne incognita (root-knot nematode) assessed as mortality incubated in the dark at 28 degC after 3 days by light microscopy (benficial crop Tomato); format: functional; details: 72 h
How it was run: (§2)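 M. incognita eggs taken from infected tomato roots with hypochlorite and J2s hatched in Baermann funnels at 28 °C. J2s from the first 3 days kept in 0.01% Tween 20 water and used within 24 h. About 100 J2s per well; stock added 1:100 in DMSO or MeOH (≤1%). Plates kept shaking in the dark at 28 °C, scored by microscope at 1, 2 and 3 days. Mortality Abbott-corrected. Two runs, three replicates each.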

Meloidogyne incognita [4] = assay: Nematicidal activity against second juvenile stage (J2) of Meloidogyne incognita (root-knot nematode) assessed as mortality incubated in the dark at 28 degC after 2 days by light microscopy (benficial crop Tomato); format: functional; details: 48 h; how it was run: as §2
Rhizoctonia solani [5] = assay: In vivo antifungal activity against Rhizoctonia solani infected rice seedlings assessed as control of rice sheath blight disease development at 125 ug/ml treated 1 day before spore inoculation measured 3-7 days after inoculation; format: functional
How it was run: (§3)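 Potted seedlings sprayed to runoff with material dissolved in MeOH and diluted in 0.025% Tween 20 (5% MeOH); controls got the Tween/MeOH solution alone. Inoculated with spores or mycelial suspension 1 day later. Infected leaf or sheath area rated 3–7 days after inoculation; % control = 100(A−B)/A. Randomized complete block design, three replicates, run in duplicate; Tukey HSD.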

Botrytis cinerea [6] = assay: In vivo antifungal activity against Botryotinia fuckeliana infected in tomato seedlings assessed as control of tomato gray mold disease development at 250 ug/ml treated 1 day before spore inoculation measured 3-7 days after inoculation; format: functional; how it was run: as §3
Botrytis cinerea [7] = assay: In vivo antifungal activity against Botryotinia fuckeliana infected in tomato seedlings assessed as control of tomato gray mold disease development at 500 ug/ml treated 1 day before spore inoculation measured 3-7 days after inoculation; format: functional; how it was run: as §3
Rhizoctonia solani [8] = assay: In vivo antifungal activity against Rhizoctonia solani infected rice seedlings assessed as control of rice sheath blight disease development at 250 ug/ml treated 1 day before spore inoculation measured 3-7 days after inoculation; format: functional; how it was run: as §3
Rhizoctonia solani [9] = assay: In vivo antifungal activity against Rhizoctonia solani infected rice seedlings assessed as control of rice sheath blight disease development at 500 ug/ml treated 1 day before spore inoculation measured 3-7 days after inoculation; format: functional; how it was run: as §3
Pyricularia oryzae [10] = assay: In vivo antifungal activity against Magnaporthe oryzae infected rice seedlings assessed as control of rice blast disease development at 125 ug/ml treated 1 day before spore inoculation measured 3-7 days after inoculation; format: functional; how it was run: as §3
Pyricularia oryzae [11] = assay: In vivo antifungal activity against Magnaporthe oryzae infected rice seedlings assessed as control of rice blast disease development at 250 ug/ml treated 1 day before spore inoculation measured 3-7 days after inoculation; format: functional; how it was run: as §3
Pyricularia oryzae [12] = assay: In vivo antifungal activity against Magnaporthe oryzae infected rice seedlings assessed as control of rice blast disease development at 500 ug/ml treated 1 day before spore inoculation measured 3-7 days after inoculation; format: functional; how it was run: as §3
Puccinia recondita [13] = assay: In vivo antifungal activity against Puccinia recondita infected wheat seedlings assessed as reduction in wheat leaf rust disease symptoms development at 125 ug/ml treated 1 day before spore inoculation measured 7 days after inoculation; format: functional; design: scale not given: the % may be the effect or the level left; how it was run: as §3
Puccinia recondita [14] = assay: In vivo antifungal activity against Puccinia recondita infected wheat seedlings assessed as reduction in wheat leaf rust disease symptoms development at 250 ug/ml treated 1 day before spore inoculation measured 7 days after inoculation; format: functional; design: scale not given: the % may be the effect or the level left; how it was run: as §3
Puccinia recondita [15] = assay: In vivo antifungal activity against Puccinia recondita infected wheat seedlings assessed as reduction in wheat leaf rust disease symptoms development at 500 ug/ml treated 1 day before spore inoculation measured 7 days after inoculation; format: functional; design: scale not given: the % may be the effect or the level left; how it was run: as §3
Phytophthora infestans [16] = assay: In vivo antifungal activity against Phytophthora infestans zoospores infected tomato seedlings assessed as control of tomato late blight disease development treated 1 day before spore inoculation measured 3 days after inoculation; format: functional, organism-based; how it was run: as §3
Phytophthora infestans [17] = assay: Antifungal activity against Phytophthora infestans assessed as inhibition of radial mycelial growth at 11.11 to 900 ug/ml incubated at 20 degC for 5 to 7 days by poison plate assay; format: functional
How it was run: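 Poison-plate assay: material in MeOH added 1:100 to V8-agar at 50 °C, 2 mL per well of six-well plates, centre-inoculated with a 5 mm plug from the colony margin. Incubated at 20 °C until control growth reached the edge. Controls were 1% MeOH. Read as % inhibition of radial growth. Two runs, four replicates each. IC50 by probit.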

Phytophthora infestans [18] = assay: Antifungal activity against Phytophthora infestans assessed as inhibition of zoospore germination incubated in the dark at 20 degC for 24 hr by light microscopy; format: functional, organism-based
How it was run: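 Zoospores released by chilling sporangia 1 h at 4 °C, then filtered to remove sporangia. Test solution in MeOH mixed 1:100 with the suspension (1% MeOH control), loaded onto hole-slide glasses and kept humid at 20 °C for 24 h in the dark. Germinated cells counted per hole by light microscope. Experiment repeated, mean ± SD.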

Phytophthora infestans [19] = assay: Antifungal activity against Phytophthora infestans assessed as inhibition of sporangium germination incubated at 20 degC for 24 hr by light microscopy; format: functional, organism-based
How it was run: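 Sporangium germination: compounds serially diluted in MeOH (12500 to 391 μg/mL as stock series), sporangia incubated 24 h at 20 °C. About 100 sporangia per replicate scored for germination by light microscope. Experiment repeated, mean ± SD. IC50 by probit.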

Meloidogyne incognita [20] = assay: Nematicidal activity against second juvenile stage (J2) of Meloidogyne incognita (root-knot nematode) assessed as mortality incubated in the dark at 28 degC after 1 day by light microscopy (benficial crop Tomato); format: functional; details: 24 h; how it was run: as §2
Colletotrichum coccodes [21] = assay: In vivo antifungal activity against Colletotrichum coccodes infected red pepper seedlings assessed as control of red pepper anthracnose development at 125 ug/ml treated 1 day before spore inoculation measured 3-7 days after inoculation; format: functional; how it was run: as §3
Colletotrichum coccodes [22] = assay: In vivo antifungal activity against Colletotrichum coccodes infected red pepper seedlings assessed as control of red pepper anthracnose development at 250 ug/ml treated 1 day before spore inoculation measured 3-7 days after inoculation; format: functional; how it was run: as §3
Colletotrichum coccodes [23] = assay: In vivo antifungal activity against Colletotrichum coccodes infected red pepper seedlings assessed as control of red pepper anthracnose development at 500 ug/ml treated 1 day before spore inoculation measured 3-7 days after inoculation; format: functional; how it was run: as §3
Blumeria hordei [24] = assay: In vivo antifungal activity against Blumeria graminis f. sp. hordei infected barley seedlings assessed as control of barley powdery mildew disease development at 125 ug/ml treated 1 day before spore inoculation measured 3-7 days after inoculation; format: functional; how it was run: as §3
Blumeria hordei [25] = assay: In vivo antifungal activity against Blumeria graminis f. sp. hordei infected barley seedlings assessed as control of barley powdery mildew disease development at 250 ug/ml treated 1 day before spore inoculation measured 3-7 days after inoculation; format: functional; how it was run: as §3
Blumeria hordei [26] = assay: In vivo antifungal activity against Blumeria graminis f. sp. hordei infected barley seedlings assessed as control of barley powdery mildew disease development at 500 ug/ml treated 1 day before spore inoculation measured 3-7 days after inoculation; format: functional; how it was run: as §3
Botrytis cinerea [27] = assay: In vivo antifungal activity against Botryotinia fuckeliana infected in tomato seedlings assessed as control of tomato gray mold disease development at 125 ug/ml treated 1 day before spore inoculation measured 3-7 days after inoculation; format: functional; how it was run: as §3
Blumeria hordei [28] = assay: In vivo antifungal activity against Blumeria graminis f. sp. hordei infected barley seedlings assessed as control of barley powdery mildew disease development at 1 ug/ml treated 1 day before spore inoculation measured 3-7 days after inoculation; format: functional; how it was run: as §3
Blumeria hordei [29] = assay: In vivo antifungal activity against Blumeria graminis f. sp. hordei infected barley seedlings assessed as control of barley powdery mildew disease development at 100 ug/ml treated 1 day before spore inoculation measured 3-7 days after inoculation; format: functional; how it was run: as §3
Pyricularia oryzae [30] = assay: In vivo antifungal activity against Magnaporthe oryzae infected rice seedlings assessed as control of rice blast disease development at 1 ug/ml treated 1 day before spore inoculation measured 3-7 days after inoculation; format: functional; how it was run: as §3
Pyricularia oryzae [31] = assay: In vivo antifungal activity against Magnaporthe oryzae infected rice seedlings assessed as control of rice blast disease development at 50 ug/ml treated 1 day before spore inoculation measured 3-7 days after inoculation; format: functional; how it was run: as §3

CCCCCCCCCC[C@@H](O)[C@H]1CC[C@H]([C@H](O)CCCCCCCCCCCCCCC2=C[C@H](C)OC2=O)O1 (relative stereo) [REL-ANNOTEMOYIN-1]
LC50 [1]: 0.947 µg/mL

CCCCCCCCCCCC[C@@H](O)[C@H]1CC[C@H]([C@H](O)CCCCCCCCCCCCC2=C[C@H](C)OC2=O)O1 (relative stereo) [REL-SOLAMIN]
LC50 [1]: > 1 µg/mL

CCCCCCCCCC[C@H](O)[C@H]1CC[C@H]([C@H]2CC[C@H]([C@H](O)CCCCCCCCCCC3=C[C@H](C)OC3=O)O2)O1 (relative stereo) [REL-SQUAMOCIN-J]
mortality [2]: 100%
LC50 [1]: 0.025 µg/mL

CCCCCCCCCC[C@@H](O)[C@H]1CC[C@H]([C@H]2CC[C@H]([C@H](O)CCCCCCCCCCC3=C[C@H](C)OC3=O)O2)O1 (relative stereo) [REL-SQUAMOCIN-K]
mortality [2]: 100%
LC50 [1]: 0.039 µg/mL

CCCCCC[C@H](O)CCC[C@@H](O)[C@H]1CC[C@H]([C@H]2CC[C@H]([C@H](O)CCCCCCCCCCCCC3=C[C@H](C)OC3=O)O2)O1 (relative stereo) [REL-SQUAMOCIN]
LC50 (Meloidogyne incognita [3]): 54.9 µg/mL (≈ 88.1 µM)
LC50 (Meloidogyne incognita [4]): > 100 µg/mL
Activity (Rhizoctonia solani [5]): 0%
Activity (Botrytis cinerea [6]): 0%
Activity (Botrytis cinerea [7]): 0%
Activity (Rhizoctonia solani [8]): 11.8%
Activity (Rhizoctonia solani [9]): 0%
Activity (Pyricularia oryzae [10]): 0%
Activity (Pyricularia oryzae [11]): 0%
Activity (Pyricularia oryzae [12]): 50%
Activity (Puccinia recondita [13]): 0%
Activity (Puccinia recondita [14]): 20%
Activity (Puccinia recondita [15]): 83.3%
Activity (Phytophthora infestans [16]): Dose-dependent effect
growth inhibition (GI) (Phytophthora infestans [17]): 31%
IC50 (Phytophthora infestans [18]): 3.05 µg/mL (≈ 4.9 µM)
inhibition (Phytophthora infestans [18]): Dose-dependent effect
IC50 (Phytophthora infestans [19]): 1.24 µg/mL (≈ 1.99 µM)
inhibition (Phytophthora infestans [19]): Dose-dependent effect
mortality [2]: 100%
LC50 [1]: 0.006 µg/mL
LC50 (Meloidogyne incognita [20]): > 100 µg/mL
Activity (Colletotrichum coccodes [21]): 0%
Activity (Colletotrichum coccodes [22]): 0%
Activity (Colletotrichum coccodes [23]): 0%
Activity (Blumeria hordei [24]): 0%
Activity (Blumeria hordei [25]): 0%
Activity (Blumeria hordei [26]): 0%
Activity (Botrytis cinerea [27]): 0%

CCCCNC(=O)n1c(NC(=O)OC)nc2ccccc21 [BENOMYL]
Activity (Blumeria hordei [28]): 75%
Activity (Blumeria hordei [29]): 100%

CN(CC[C@H](N)CC(=O)N[C@H]1CC[C@H](n2ccc(N)nc2=O)O[C@@H]1C(=O)O)C(=N)N [BLASTADIN S]
Activity (Pyricularia oryzae [30]): 65.5%
Activity (Pyricularia oryzae [31]): 100%
